Square brackets hold non-standard residues; d marks the D form. Peptide text beside a SMILES is read from it. ξ: configuration not given here. NMeY = CN[C@@H](Cc1ccc(O)cc1)C(=O)O; NMeF = CN[C@@H](Cc1ccccc1)C(=O)O; ξP = O=C(O)C1CCCN1; Ava = NCCCCC(=O)O
How the values were obtained:
[1] = target: Mu-type opioid receptor (Rattus norvegicus, UniProt P33535); test: Displacement of [3H]DAMGO from mu opioid receptor in rat brain membrane by liquid scintillation counting analysis; assay type: cell membranes
Sequence of Mu-type opioid receptor (P33535 whole entry): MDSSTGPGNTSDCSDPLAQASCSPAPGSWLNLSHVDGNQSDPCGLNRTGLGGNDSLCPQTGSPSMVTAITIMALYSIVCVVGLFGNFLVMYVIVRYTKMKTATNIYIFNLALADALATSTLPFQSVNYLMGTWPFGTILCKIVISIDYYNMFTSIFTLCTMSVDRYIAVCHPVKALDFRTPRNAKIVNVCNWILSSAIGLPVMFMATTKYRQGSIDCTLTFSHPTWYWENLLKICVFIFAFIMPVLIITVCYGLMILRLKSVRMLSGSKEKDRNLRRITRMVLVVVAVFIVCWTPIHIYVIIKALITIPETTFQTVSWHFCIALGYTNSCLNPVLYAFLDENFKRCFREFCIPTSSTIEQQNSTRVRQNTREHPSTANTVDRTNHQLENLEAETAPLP
Method in brief: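 Competitive radioligand binding at the mu (MOR) opioid receptor with [3H]-DAMGO as tracer; affinity expressed as Ki.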

[2] = target: Kappa-type opioid receptor (Cavia porcellus, UniProt P41144); test: Displacement of [3H]U69593 from kappa opioid receptor in guinea pig cortices membrane by liquid scintillation counting analysis; assay type: cell membranes
Sequence of Kappa-type opioid receptor (P41144 whole entry): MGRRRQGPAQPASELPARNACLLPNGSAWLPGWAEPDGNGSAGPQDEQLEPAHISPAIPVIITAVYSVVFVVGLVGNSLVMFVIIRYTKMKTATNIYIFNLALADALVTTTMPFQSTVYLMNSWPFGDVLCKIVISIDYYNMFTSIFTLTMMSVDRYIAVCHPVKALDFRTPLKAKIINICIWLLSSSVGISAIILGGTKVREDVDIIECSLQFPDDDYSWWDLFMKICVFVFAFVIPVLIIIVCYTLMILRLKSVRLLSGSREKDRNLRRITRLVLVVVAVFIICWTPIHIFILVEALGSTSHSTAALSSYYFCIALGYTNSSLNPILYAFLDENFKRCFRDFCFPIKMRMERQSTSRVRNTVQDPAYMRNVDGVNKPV
Method in brief: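 Competitive radioligand binding at the kappa (KOR) opioid receptor with [3H]-U69,593 as tracer; affinity expressed as Ki.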

CC(C)C[C@H]1CNC(=S)N1C[C@H](Cc1ccccc1)N(C)CCN(C)CCN1C[C@H](Cc2ccc(O)cc2)N(C)C1=S
Ki [1]: 7.11 µM
Ki [2]: 3.42 µM

CN[C@H](CNCC(=O)N(C)CCN(C)[C@H](CN[C@H](CN)CC(C)C)Cc1ccccc1)Cc1ccc(O)cc1
Ki [1]: 1.5 µM
Ki [2]: 1.11 µM

CC(C)C[C@H]1CNC(=O)C(=O)N1C[C@H](Cc1ccccc1)N(C)CCN(C)CCN1C[C@H](Cc2ccc(O)cc2)N(C)C(=O)C1=O
Ki [1]: 15.2 µM
Ki [2]: 94.2 µM

CC(C)C[C@H]1CNCCN1C[C@H](Cc1ccccc1)N(C)CCN(C)CCN1CCN(C)[C@@H](Cc2ccc(O)cc2)C1
Ki [1]: 2.65 µM
Ki [2]: 3.12 µM

CC(C)C[C@H]1CNC(=S)N1C[C@H](Cc1ccccc1)N(C)CCN1CCN(C[C@H](Cc2ccc(O)cc2)N(C)C)C1=S
Ki [1]: 0.74 µM
Ki [2]: 2.3 µM

CC(C)C[C@H]1CNC(=N)N1C[C@H](Cc1ccccc1)N(C)CCN1CCN(C[C@H](Cc2ccc(O)cc2)N(C)C)C1=N
Ki [1]: 1.08 µM
Ki [2]: 11.3 µM

CC(C)C[C@H]1CNCCN1C[C@H](Cc1ccccc1)N(C)CCN1CCN(C[C@H](Cc2ccc(O)cc2)N(C)C)CC1
Ki [1]: 1.15 µM
Ki [2]: 3.43 µM

CC(C)C[C@H]1CNC(=S)N1C[C@H](Cc1ccccc1)N(C)C[C@@H]1CCCN1C[C@H](Cc1ccc(O)cc1)N(C)C
Ki [1]: 0.43 µM
Ki [2]: 3.32 µM

CC(C)C[C@H]1CNC(=O)C(=O)N1C[C@H](Cc1ccccc1)N(C)C[C@@H]1CCCN1C[C@H](Cc1ccc(O)cc1)N(C)C
Ki [1]: 0.25 µM
Ki [2]: 10.6 µM

CC(C)C[C@@H](CN)NC[C@H](Cc1ccccc1)N(C)C[C@@H]1CCCN1C[C@H](Cc1ccc(O)cc1)N(C)C
Ki [1]: 0.06 µM
Ki [2]: 1.28 µM

CC(C)C[C@H]1CNC(=S)N1C[C@H](Cc1ccccc1)N(C)CCCCCN1C[C@H](Cc2ccc(O)cc2)NC1=S
Ki [1]: 11 µM
Ki [2]: 9.48 µM

CC(C)CC(CN)NCC(Cc1ccccc1)N(C)CCCCCNCC(N)Cc1ccc(O)cc1 (stereo not drawn)
Ki [1]: 1.79 µM
Ki [2]: 1.62 µM

CC(C)C[C@H](NC(=O)[C@H](Cc1ccccc1)N(C)C(=O)CCCCNC(=O)[C@@H](N)Cc1ccc(O)cc1)C(N)=O (H-Y[Ava][NMeF]L-NH2)
Ki [1]: 38.9 µM
Ki [2]: 22.5 µM

CN[C@@H](Cc1ccc(O)cc1)C(=O)N1CCCC1C(=O)N(C)[C@@H](Cc1ccccc1)C(=O)N[C@@H](CC(C)C)C(N)=O (stereo partly drawn) (H-[NMeY][ξP][NMeF]L-NH2)
Ki [1]: 2.14 µM
Ki [2]: 2.03 µM

Reference: ChEMBL document CHEMBL3351968, “Synthesis and analgesic activity of alkylated, reduced and constrained oligoheterocyclic peptidomimetic analogs of Leu-enkephalin” (Bioorg Med Chem Lett, 2014)
